This passage reports inhibition results from ChEMBL document CHEMBL2331271, “Stereoselective synthesis of a new class of potent and selective inhibitors of human Δ8,7-sterol isomerase” (Bioorg Med Chem, 2013).

Each structure is given as a SMILES string. Calls of active or inactive are those of the source. The calls are words filed in the database; no cut-off is given here.

This assay deals with 3-beta-hydroxysteroid-Delta(8),Delta(7)-isomerase/Delta(24)-sterol reductase (Homo sapiens) (UniProt Q15125+Q15392). Kind of assay: Inhibition of Delta(8)-Delta(7) sterol isomerase/Delta(24)-sterol reductase-mediated cholesterol biosynthesis in human HL60 cells assessed as increase in zymostenol and zymosterol accumulation. The note with it: HL-60. It counts as cell-based. In a few lines: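 HL-60 cells (10^6) incubated 24 h at 37 °C, 5% CO2 in lipid-free medium with 1% LPDS, with compound in ethanol at final 1 or 50 µM. Cells were then saponified in 1 M NaOH at 70 °C for 60 min, extracted into TBME with cholestane internal standard, and silylated with TSIM. The sterol pattern was read by GC-MS full scan, with sterols identified by retention time and MS against authentic samples.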
3-beta-hydroxysteroid-Delta(8),Delta(7)-isomerase/Delta(24)-sterol reductase (Homo sapiens), sequence (Q15125 whole entry, looked up): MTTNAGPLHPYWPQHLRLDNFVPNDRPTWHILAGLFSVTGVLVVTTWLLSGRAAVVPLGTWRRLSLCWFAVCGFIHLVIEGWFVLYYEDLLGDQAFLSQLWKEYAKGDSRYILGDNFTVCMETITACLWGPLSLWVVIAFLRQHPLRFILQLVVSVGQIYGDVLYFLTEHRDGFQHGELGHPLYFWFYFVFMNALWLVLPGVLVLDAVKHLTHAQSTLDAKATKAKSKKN
3-beta-hydroxysteroid-Delta(8),Delta(7)-isomerase/Delta(24)-sterol reductase (Homo sapiens), sequence (Q15392 whole entry, looked up): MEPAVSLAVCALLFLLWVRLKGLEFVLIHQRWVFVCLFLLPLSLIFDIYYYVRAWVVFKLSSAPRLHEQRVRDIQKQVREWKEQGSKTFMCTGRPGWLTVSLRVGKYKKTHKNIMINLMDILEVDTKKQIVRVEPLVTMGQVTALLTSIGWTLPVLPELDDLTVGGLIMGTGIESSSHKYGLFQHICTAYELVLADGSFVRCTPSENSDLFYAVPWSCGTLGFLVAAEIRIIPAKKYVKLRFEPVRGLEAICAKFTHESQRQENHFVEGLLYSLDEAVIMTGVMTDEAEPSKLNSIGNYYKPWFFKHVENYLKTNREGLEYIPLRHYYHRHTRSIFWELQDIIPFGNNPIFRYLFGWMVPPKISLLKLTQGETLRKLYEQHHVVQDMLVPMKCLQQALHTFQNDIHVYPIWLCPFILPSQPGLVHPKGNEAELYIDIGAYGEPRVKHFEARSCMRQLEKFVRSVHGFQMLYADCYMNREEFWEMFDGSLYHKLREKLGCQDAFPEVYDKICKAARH

For the molecule `CC/C(=C(\c1ccccc1)c1ccc(OCCN(C)C)cc1)c1ccccc1`, the inhibition entry is “Active”.
